How the values were obtained:
[1] = Inhibition of melanogenesis in mouse B16-4A5 cells after 72 hrs by spectrophotometry relative to control; format: functional, cell-based
Summary of the method: (§1)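 Murine B16 melanoma 4A5 cells seeded at 2.0 × 10^4 cells/well in 24-well plates and cultured 24 h, then given test compound (DMSO, final 0.1%) plus 1 mM theophylline for 72 h. Cells trypsinized, washed and lysed in 1 M NaOH at 80 °C for 30 min; lysate absorbance read at 405 nm. Inhibition is corrected for cell viability, mean ± SEM (n = 4); IC50 determined graphically.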

[2] = Inhibition of melanogenesis in mouse B16-4A5 cells at 30 uM after 72 hrs by spectrophotometry relative to control; format: functional; settings: B16-4A5, 72 h; summary of the method: as §1
[3] = Cytotoxicity against mouse B16-4A5 cells assessed as viable cells at 30 uM after 72 hrs by WST-8 assay; format: cell-based; settings: read-out: Activity
Summary of the method: (§2)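 B16 melanoma 4A5 cells (DMEM, 4.5 g/L glucose, 10% FBS, 37 °C, 5% CO2) seeded at 5.0 × 10^4 cells/well in 96-well plates, grown 24 h, then exposed to test compound (DMSO, final 0.1%) for 70 h. After a PBS wash, cells were given DMEM plus WST-8 for 2 h more. Formazan read at 450 nm (reference 655 nm).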

[4] = Inhibition of melanogenesis in mouse B16-4A5 cells at 3 uM after 72 hrs by spectrophotometry relative to control; format: functional; settings: B16-4A5, 72 h; summary of the method: as §1
[5] = Inhibition of melanogenesis in mouse B16-4A5 cells at 10 uM after 72 hrs by spectrophotometry relative to control; format: functional; settings: B16-4A5, 72 h; summary of the method: as §1
[6] = Inhibition of melanogenesis in mouse B16-4A5 cells at 1 uM after 72 hrs by spectrophotometry relative to control; format: functional; settings: B16-4A5, 72 h; summary of the method: as §1
[7] = Inhibition of melanogenesis in mouse B16-4A5 cells at 100 uM after 72 hrs by spectrophotometry relative to control; format: functional; settings: B16-4A5, 72 h; summary of the method: as §1
[8] = Cytotoxicity against mouse B16-4A5 cells assessed as viable cells at 10 uM after 72 hrs by WST-8 assay; format: cell-based; settings: read-out: Activity; summary of the method: as §2
[9] = Inhibition of melanogenesis in mouse B16-4A5 cells at 1000 uM after 72 hrs by spectrophotometry relative to control; format: functional; settings: B16-4A5, 72 h
Summary of the method: (§3)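 B16 melanoma 4A5 cells were grown in DMEM (4.5 g/L glucose) with 10% FBS and penicillin/streptomycin at 37 °C, 5% CO2, then seeded at 2.0 × 10^4 cells/well. After 24 h, compound (DMSO stock, 0.1% DMSO final) was added with 1 mM theophylline for 72 h. Cells were trypsinized, washed, lysed in 1 M NaOH (80 °C, 30 min) and read at 405 nm. Inhibition was corrected for WST-8 viability; mean ± SEM, n = 4.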

[10] = Inhibition of melanogenesis in mouse B16-4A5 cells at 300 uM after 72 hrs by spectrophotometry relative to control; format: functional; settings: B16-4A5, 72 h; summary of the method: as §3
[11] = Mus musculus, B16-4A5, 72 h, read-out: IC50

SMILES	IC50 [1] [µM]	inhibition at 30 µM [2] [%]	viability at 72 h, 30 µM [3] [%]	inhibition at 3 µM [4] [%]	inhibition at 10 µM [5] [%]	inhibition at 1 µM [6] [%]	inhibition at 100 µM [7] [%]	IC50 [1, 11] [µM]	viability at 72 h, 10 µM [8] [%]	inhibition at 1000 µM [9] [%]	inhibition at 300 µM [10] [%]
CC(C)[C@H]1CC[C@]2(C)C(=O)CCC(C=O)=C[C@@H]12	2.5	68.5	> 95.2	50.3	57.6	45.5	80.6	–	–	–	–
O=C(OC[C@H]1CC[C@](CO)(CCO)[C@@H](O)C1)C(=C/c1ccc(O)cc1)/C(=C\c1ccc(O)c(O)c1)C(=O)OC[C@H]1CC[C@](CO)(CCO)[C@@H](O)C1	–	49.8	> 95.2	45	59	36.1	44.2	5	–	–	–
O=C[C@]1(/C=C\O[C@@H]2O[C@H](CO)[C@@H](O)[C@H](O)[C@H]2O)CC[C@H](COC(=O)C(=C/c2ccc(O)cc2)/C(=C\c2ccc(O)c(O)c2)C(=O)OC[C@H]2CC[C@](C=O)(/C=C\O[C@@H]3O[C@H](CO)[C@@H](O)[C@H](O)[C@H]3O)[C@@H](O)C2)C[C@@H]1O	> 100	34.8	> 95.2	30.2	31.8	28.6	16.7	–	–	–	–
COc1ccc(/C=C(C(=O)OC[C@H]2CC[C@](CO)(CCO)[C@@H](O)C2)\C(=C/c2ccc(OC)c(OC)c2)C(=O)OC[C@H]2CC[C@](CO)(CCO)[C@@H](O)C2)cc1	–	-19.9	68.8	24.1	8.1	34.4	-15.7	–	82	–	–
OCC[C@@]1(CO)CC[C@H](CO)C[C@@H]1O	–	51.6	> 95.2	55.1	55.9	45	25.6	2	–	–	–
CO[C@H]1C[C@]2(CC[C@H](COC(=O)/C=C/c3ccc(O)c(O)c3)C[C@@H]2O)[C@H](OC)O1	19.3	60	> 80.3	16.9	36.4	13.5	81.2	–	–	–	–
C=C1/C=C/[C@H](C(C)C)CCC(=C)[C@H](O)CC1	17.3	61.2	> 95.2	30.5	40.6	28.9	62.2	–	–	–	–
OC[C@H]1O[C@@H](Oc2ccc(O)cc2)[C@H](O)[C@@H](O)[C@@H]1O [ARBUTIN]	–	20.4	–	–	10.6	–	38.1	174	–	83.7	61.5
O=C[C@]1(CCO[C@@H]2O[C@H](CO)[C@@H](O)[C@H](O)[C@H]2O)CC[C@H](COC(=O)C(=C/c2ccc(O)cc2)/C(=C\c2ccc(O)c(O)c2)C(=O)OC[C@H]2CC[C@](C=O)(CCO[C@@H]3O[C@H](CO)[C@@H](O)[C@H](O)[C@H]3O)[C@@H](O)C2)C[C@@H]1O	–	24.2	> 95.2	18	18.4	8.1	29.8	–	–	–	–
CC(C)[C@H]1CC[C@]2(C)[C@@H](O)CCC(C=O)=C[C@@H]12	57.5	37.7	> 80.3	9.2	14.7	-4.4	58.8	–	–	–	–
O=C[C@]1(/C=C\O[C@@H]2O[C@H](CO)[C@@H](O)[C@H](O)[C@H]2O)CC[C@H](COC(=O)C2=Cc3ccc(O)c(O)c3[C@@H](c3ccc(O)cc3)[C@@H]2C(=O)OC[C@H]2CC[C@](C=O)(/C=C\O[C@@H]3O[C@H](CO)[C@@H](O)[C@H](O)[C@H]3O)[C@@H](O)C2)C[C@@H]1O	> 100	8.4	> 80.3	14.9	9.4	12.8	-27.9	–	–	–	–
CC(C)[C@@H]1CC[C@@](C)(O)[C@H]2CCC(C=O)=C[C@@H]12	26.2	50.8	> 80.3	29.9	35.8	19.2	66.3	–	–	–	–
CC1(C)C[C@H](OC(=O)c2ccccc2)[C@@]23CC[C@@H](O)[C@@](C)(CC[C@H]12)C3	–	–	7.9	40.2	66.7	45.3	–	3	75.9	–	–
O=C(OC[C@H]1CC[C@](CO)(CCO[C@@H]2O[C@H](CO)[C@@H](O)[C@H](O)[C@H]2O)[C@@H](O)C1)C(=C/c1ccc(O)cc1)/C(=C\c1ccc(O)c(O)c1)C(=O)OC[C@H]1CC[C@](CO)(CCO[C@@H]2O[C@H](CO)[C@@H](O)[C@H](O)[C@H]2O)[C@@H](O)C1	> 100	32.3	> 80.3	27.2	27.3	22.3	25.3	–	–	–	–
O=C[C@]1(/C=C\O[C@@H]2O[C@H](CO)[C@@H](O)[C@H](O)[C@H]2O)CC[C@H](COC(=O)/C=C/c2ccc(O)c(O)c2)C[C@@H]1O	> 100	11.4	> 95.2	-8.5	9.3	-3.8	12.2	–	–	–	–
COC(=O)C(=C/c1ccc(OC)cc1)/C(=C\c1ccc(OC)c(OC)c1)C(=O)OC	–	35.9	> 74.5	48.4	43.6	49	11.5	–	–	–	–
OC[C@H]1CC[C@](CO)(CCO[C@@H]2O[C@H](CO)[C@@H](O)[C@H](O)[C@H]2O)[C@@H](O)C1	–	-2.5	> 80.3	17.9	15.3	16.1	-9.4	–	–	–	–
CO[C@@H]1C[C@]2(CC[C@H](COC(=O)/C=C/c3ccc(O)c(O)c3)C[C@@H]2O)[C@@H](OC)O1	3.6	62.8	> 95.2	42.8	65.2	34.7	66.8	–	–	–	–
O=C[C@]1(/C=C\O[C@@H]2O[C@H](CO)[C@@H](O)[C@H](O)[C@H]2O)CC[C@H](COC(=O)C2=Cc3cc(O)c(O)cc3[C@@H](c3ccc(O)cc3)[C@@H]2C(=O)OC[C@H]2CC[C@](C=O)(/C=C\O[C@@H]3O[C@H](CO)[C@@H](O)[C@H](O)[C@H]3O)[C@@H](O)C2)C[C@@H]1O	> 100	2.9	> 80.3	8.7	3.6	9.2	8.7	–	–	–	–
C=C1CC[C@@H](O)[C@]2(C)CC[C@@H](C(C)C)[C@H](O)[C@@H]12	8.4	54.7	> 74.5	39.7	53.8	42.3	59.2	–	–	–	–
CC(C)[C@@H]1CC[C@@]2(C)[C@H](O)CCC(C=O)=C[C@@H]12 [APHANAMOL II]	> 100	28.3	> 74.5	34.3	32.9	37.6	42.1	–	–	–	–
CC(C)[C@@H]1CC[C@@](C)(O)[C@@H]2CCC(C=O)=C[C@H]21	5.1	65.9	> 80.3	45.5	64	25	48.8	–	–	–	–

Source: ChEMBL document CHEMBL3259598, “Lignan dicarboxylates and terpenoids from the flower buds of Cananga odorata and their inhibitory effects on melanogenesis” (J Nat Prod, 2014)
